According to ChEMBL document CHEMBL5058577, “EUbOPEN Chemogenomics Library 2 (Multiplex)” (2022):

System: Fibroblast
Test: Multiplex assay against human fibroblast
Type: toxicity, cell-based
How it was run: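 Hoechst33342, BioTracker Green Microtubule Cytoskeleton Dye, MitoTracker Red and Annexin V Alexa Fluor 680 were added to live cells at seeding, and imaging on a CQ1 microscope at 37°C and 5% CO2 followed compound addition. Gating by CellPathfinder machine learning separated cells into Hoechst high-intensity objects or normal cells, then normal cells into healthy, pyknosed or fragmented nuclei, then pyknosed cells into mitotic or apoptotic. Per cents of healthy-nucleus cells are reported for the tubulin, mitochondrial-mass and membrane-permeability phenotypes.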

[1] = 12 h, 1 µM, compound concentration 1 uM, replicate 1
[2] = 12 h, 1 µM, compound concentration 1 uM, replicate 2
[3] = 12 h, 10 µM, compound concentration 10 uM, replicate 1
[4] = 12 h, 10 µM, compound concentration 10 uM, replicate 2
[5] = 24 h, 1 µM, compound concentration 1 uM, replicate 1
[6] = 24 h, 1 µM, compound concentration 1 uM, replicate 2
[7] = 24 h, 10 µM, compound concentration 10 uM, replicate 1
[8] = 24 h, 10 µM, compound concentration 10 uM, replicate 2
[9] = 48 h, 1 µM, compound concentration 1 uM, replicate 1
[10] = 48 h, 1 µM, compound concentration 1 uM, replicate 2
[11] = 48 h, 10 µM, compound concentration 10 uM, replicate 1
[12] = 48 h, 10 µM, compound concentration 10 uM, replicate 2

Structure (SMILES): CC1(COc2ccc3c(c2)ncn3-c2ccc3cccc(N4CCC(N)CC4)c3n2)COC1 [CRENOLANIB]
- Population Apoptotic (%) [1]: 61%
- Population Fragmented Nuclei (%) [1]: 27%
- Population Healthy Nuclei (%) [1]: 60%
- Population Hoechst High Intensity Objects (%) [1]: 2%
- Population Membrane Permeable-Phenotype (%) [1]: 0%
- Population Mitochondria Different-Phenotype (%) [1]: 4%
- Population Mitotic Cells (%) [1]: 38%
- Population Normal (%) [1]: 97%
- Population Pyknosed Nuclei (%) [1]: 12%
- Population Tubulin-Different-Phenotype (%) [1]: 48%
- Population Apoptotic (%) [2]: 18%
- Population Fragmented Nuclei (%) [2]: 33%
- Population Healthy Nuclei (%) [2]: 47%
- Population Hoechst High Intensity Objects (%) [2]: 4%
- Population Membrane Permeable-Phenotype (%) [2]: 7%
- Population Mitochondria Different-Phenotype (%) [2]: 9%
- Population Mitotic Cells (%) [2]: 81%
- Population Normal (%) [2]: 95%
- Population Pyknosed Nuclei (%) [2]: 18%
- Population Tubulin-Different-Phenotype (%) [2]: 67%
- Population Apoptotic (%) [3]: 33%
- Population Fragmented Nuclei (%) [3]: 21%
- Population Healthy Nuclei (%) [3]: 48%
- Population Hoechst High Intensity Objects (%) [3]: 4%
- Population Membrane Permeable-Phenotype (%) [3]: 2%
- Population Mitochondria Different-Phenotype (%) [3]: 6%
- Population Mitotic Cells (%) [3]: 66%
- Population Normal (%) [3]: 95%
- Population Pyknosed Nuclei (%) [3]: 30%
- Population Tubulin-Different-Phenotype (%) [3]: 43%
- Population Apoptotic (%) [4]: 34%
- Population Fragmented Nuclei (%) [4]: 29%
- Population Healthy Nuclei (%) [4]: 40%
- Population Hoechst High Intensity Objects (%) [4]: 13%
- Population Membrane Permeable-Phenotype (%) [4]: 6%
- Population Mitochondria Different-Phenotype (%) [4]: 9%
- Population Mitotic Cells (%) [4]: 65%
- Population Normal (%) [4]: 86%
- Population Tubulin-Different-Phenotype (%) [4]: 48%
- Population Apoptotic (%) [5]: 92%
- Population Fragmented Nuclei (%) [5]: 29%
- Population Healthy Nuclei (%) [5]: 60%
- Population Hoechst High Intensity Objects (%) [5]: 0%
- Population Membrane Permeable-Phenotype (%) [5]: 0%
- Population Mitochondria Different-Phenotype (%) [5]: 9%
- Population Mitotic Cells (%) [5]: 7%
- Population Normal (%) [5]: 99%
- Population Pyknosed Nuclei (%) [5]: 9%
- Population Tubulin-Different-Phenotype (%) [5]: 61%
- Population Apoptotic (%) [6]: 50%
- Population Fragmented Nuclei (%) [6]: 41%
- Population Healthy Nuclei (%) [6]: 48%
- Population Hoechst High Intensity Objects (%) [6]: 1%
- Population Membrane Permeable-Phenotype (%) [6]: 4%
- Population Mitotic Cells (%) [6]: 50%
- Population Normal (%) [6]: 98%
- Population Pyknosed Nuclei (%) [6]: 10%
- Population Tubulin-Different-Phenotype (%) [6]: 63%
- Population Apoptotic (%) [7]: 36%
- Population Fragmented Nuclei (%) [7]: 23%
- Population Healthy Nuclei (%) [7]: 51%
- Population Hoechst High Intensity Objects (%) [7]: 16%
- Population Membrane Permeable-Phenotype (%) [7]: 0%
- Population Mitochondria Different-Phenotype (%) [7]: 8%
- Population Mitotic Cells (%) [7]: 63%
- Population Normal (%) [7]: 83%
- Population Pyknosed Nuclei (%) [7]: 24%
- Population Tubulin-Different-Phenotype (%) [7]: 23%
- Population Apoptotic (%) [8]: 34%
- Population Fragmented Nuclei (%) [8]: 25%
- Population Healthy Nuclei (%) [8]: 46%
- Population Hoechst High Intensity Objects (%) [8]: 17%
- Population Membrane Permeable-Phenotype (%) [8]: 6%
- Population Mitochondria Different-Phenotype (%) [8]: 6%
- Population Mitotic Cells (%) [8]: 65%
- Population Normal (%) [8]: 82%
- Population Pyknosed Nuclei (%) [8]: 28%
- Population Tubulin-Different-Phenotype (%) [8]: 38%
- Population Apoptotic (%) [9]: 75%
- Population Fragmented Nuclei (%) [9]: 32%
- Population Healthy Nuclei (%) [9]: 60%
- Population Hoechst High Intensity Objects (%) [9]: 1%
- Population Membrane Permeable-Phenotype (%) [9]: 0%
- Population Mitochondria Different-Phenotype (%) [9]: 8%
- Population Mitotic Cells (%) [9]: 25%
- Population Normal (%) [9]: 98%
- Population Pyknosed Nuclei (%) [9]: 7%
- Population Tubulin-Different-Phenotype (%) [9]: 55%
- Population Apoptotic (%) [10]: 20%
- Population Fragmented Nuclei (%) [10]: 44%
- Population Healthy Nuclei (%) [10]: 44%
- Population Hoechst High Intensity Objects (%) [10]: 0%
- Population Membrane Permeable-Phenotype (%) [10]: 5%
- Population Mitochondria Different-Phenotype (%) [10]: 7%
- Population Mitotic Cells (%) [10]: 80%
- Population Normal (%) [10]: 99%
- Population Pyknosed Nuclei (%) [10]: 12%
- Population Tubulin-Different-Phenotype (%) [10]: 74%
- Population Apoptotic (%) [11]: 42%
- Population Fragmented Nuclei (%) [11]: 16%
- Population Healthy Nuclei (%) [11]: 62%
- Population Hoechst High Intensity Objects (%) [11]: 24%
- Population Membrane Permeable-Phenotype (%) [11]: 1%
- Population Mitochondria Different-Phenotype (%) [11]: 6%
- Population Mitotic Cells (%) [11]: 57%
- Population Normal (%) [11]: 75%
- Population Pyknosed Nuclei (%) [11]: 21%
- Population Tubulin-Different-Phenotype (%) [11]: 23%
- Population Apoptotic (%) [12]: 37%
- Population Fragmented Nuclei (%) [12]: 23%
- Population Healthy Nuclei (%) [12]: 42%
- Population Hoechst High Intensity Objects (%) [12]: 21%
- Population Mitotic Cells (%) [12]: 62%
- Population Normal (%) [12]: 78%
- Population Pyknosed Nuclei (%) [12]: 33%
- Population Tubulin-Different-Phenotype (%) [12]: 27%

Structure (SMILES): C[C@@H]1C[C@H]2[C@@H]3CCC4=CC(=O)C=C[C@]4(C)[C@@]3(F)[C@@H](O)C[C@]2(C)[C@@]1(O)C(=O)CO [DEXAMETHASONE]
- Population Apoptotic (%) [1]: 62%
- Population Fragmented Nuclei (%) [1]: 18%
- Population Healthy Nuclei (%) [1]: 66%
- Population Hoechst High Intensity Objects (%) [1]: 7%
- Population Membrane Permeable-Phenotype (%) [1]: 0%
- Population Mitochondria Different-Phenotype (%) [1]: 2%
- Population Mitotic Cells (%) [1]: 37%
- Population Normal (%) [1]: 92%
- Population Pyknosed Nuclei (%) [1]: 15%
- Population Tubulin-Different-Phenotype (%) [1]: 26%
- Population Apoptotic (%) [2]: 38%
- Population Fragmented Nuclei (%) [2]: 30%
- Population Healthy Nuclei (%) [2]: 48%
- Population Hoechst High Intensity Objects (%) [2]: 3%
- Population Membrane Permeable-Phenotype (%) [2]: 9%
- Population Mitochondria Different-Phenotype (%) [2]: 4%
- Population Mitotic Cells (%) [2]: 61%
- Population Normal (%) [2]: 96%
- Population Pyknosed Nuclei (%) [2]: 20%
- Population Tubulin-Different-Phenotype (%) [2]: 52%
- Population Apoptotic (%) [3]: 35%
- Population Fragmented Nuclei (%) [3]: 20%
- Population Healthy Nuclei (%) [3]: 65%
- Population Hoechst High Intensity Objects (%) [3]: 2%
- Population Membrane Permeable-Phenotype (%) [3]: 1%
- Population Mitochondria Different-Phenotype (%) [3]: 5%
- Population Mitotic Cells (%) [3]: 65%
- Population Normal (%) [3]: 98%
- Population Pyknosed Nuclei (%) [3]: 13%
- Population Tubulin-Different-Phenotype (%) [3]: 22%
- Population Apoptotic (%) [4]: 30%
- Population Fragmented Nuclei (%) [4]: 24%
- Population Healthy Nuclei (%) [4]: 52%
- Population Hoechst High Intensity Objects (%) [4]: 6%
- Population Membrane Permeable-Phenotype (%) [4]: 4%
- Population Mitochondria Different-Phenotype (%) [4]: 2%
- Population Mitotic Cells (%) [4]: 69%
- Population Normal (%) [4]: 93%
- Population Pyknosed Nuclei (%) [4]: 23%
- Population Tubulin-Different-Phenotype (%) [4]: 53%
- Population Apoptotic (%) [5]: 48%
- Population Fragmented Nuclei (%) [5]: 14%
- Population Healthy Nuclei (%) [5]: 68%
- Population Hoechst High Intensity Objects (%) [5]: 5%
- Population Membrane Permeable-Phenotype (%) [5]: 1%
- Population Mitochondria Different-Phenotype (%) [5]: 3%
- Population Mitotic Cells (%) [5]: 52%
- Population Normal (%) [5]: 94%
- Population Pyknosed Nuclei (%) [5]: 17%
- Population Tubulin-Different-Phenotype (%) [5]: 26%
- Population Apoptotic (%) [6]: 31%
- Population Fragmented Nuclei (%) [6]: 29%
- Population Healthy Nuclei (%) [6]: 50%
- Population Hoechst High Intensity Objects (%) [6]: 6%
- Population Membrane Permeable-Phenotype (%) [6]: 4%
- Population Mitochondria Different-Phenotype (%) [6]: 1%
- Population Mitotic Cells (%) [6]: 68%
- Population Normal (%) [6]: 93%
- Population Pyknosed Nuclei (%) [6]: 19%
- Population Tubulin-Different-Phenotype (%) [6]: 53%
- Population Apoptotic (%) [7]: 42%
- Population Fragmented Nuclei (%) [7]: 15%
- Population Healthy Nuclei (%) [7]: 65%
- Population Hoechst High Intensity Objects (%) [7]: 3%
- Population Membrane Permeable-Phenotype (%) [7]: 1%
- Population Mitochondria Different-Phenotype (%) [7]: 6%
- Population Mitotic Cells (%) [7]: 57%
- Population Normal (%) [7]: 96%
- Population Pyknosed Nuclei (%) [7]: 18%
- Population Tubulin-Different-Phenotype (%) [7]: 22%
- Population Apoptotic (%) [8]: 30%
- Population Fragmented Nuclei (%) [8]: 30%
- Population Healthy Nuclei (%) [8]: 44%
- Population Hoechst High Intensity Objects (%) [8]: 6%
- Population Membrane Permeable-Phenotype (%) [8]: 10%
- Population Mitochondria Different-Phenotype (%) [8]: 2%
- Population Mitotic Cells (%) [8]: 69%
- Population Normal (%) [8]: 93%
- Population Pyknosed Nuclei (%) [8]: 24%
- Population Tubulin-Different-Phenotype (%) [8]: 45%
- Population Apoptotic (%) [9]: 46%
- Population Fragmented Nuclei (%) [9]: 22%
- Population Healthy Nuclei (%) [9]: 52%
- Population Hoechst High Intensity Objects (%) [9]: 6%
- Population Membrane Permeable-Phenotype (%) [9]: 2%
- Population Mitochondria Different-Phenotype (%) [9]: 4%
- Population Mitotic Cells (%) [9]: 53%
- Population Normal (%) [9]: 93%
- Population Pyknosed Nuclei (%) [9]: 24%
- Population Tubulin-Different-Phenotype (%) [9]: 34%
- Population Apoptotic (%) [10]: 37%
- Population Fragmented Nuclei (%) [10]: 38%
- Population Healthy Nuclei (%) [10]: 46%
- Population Hoechst High Intensity Objects (%) [10]: 4%
- Population Membrane Permeable-Phenotype (%) [10]: 4%
- Population Mitotic Cells (%) [10]: 62%
- Population Normal (%) [10]: 95%
- Population Pyknosed Nuclei (%) [10]: 14%
- Population Tubulin-Different-Phenotype (%) [10]: 53%
- Population Apoptotic (%) [11]: 50%
- Population Fragmented Nuclei (%) [11]: 22%
- Population Healthy Nuclei (%) [11]: 55%
- Population Hoechst High Intensity Objects (%) [11]: 4%
- Population Membrane Permeable-Phenotype (%) [11]: 0%
- Population Mitochondria Different-Phenotype (%) [11]: 7%
- Population Mitotic Cells (%) [11]: 50%
- Population Normal (%) [11]: 95%
- Population Pyknosed Nuclei (%) [11]: 22%
- Population Tubulin-Different-Phenotype (%) [11]: 19%
- Population Apoptotic (%) [12]: 37%
- Population Fragmented Nuclei (%) [12]: 36%
- Population Healthy Nuclei (%) [12]: 43%
- Population Hoechst High Intensity Objects (%) [12]: 7%
- Population Membrane Permeable-Phenotype (%) [12]: 10%
- Population Mitochondria Different-Phenotype (%) [12]: 0%
- Population Mitotic Cells (%) [12]: 62%
- Population Normal (%) [12]: 92%
- Population Pyknosed Nuclei (%) [12]: 20%
- Population Tubulin-Different-Phenotype (%) [12]: 39%
